From ChEMBL document CHEMBL1153918, “Novel fatty acid synthase (FAS) inhibitors: design, synthesis, biological evaluation, and molecular docking studies” (Bioorg Med Chem, 2009)

What was measured:
[1] = molecular target: Fatty acid synthase (Rattus norvegicus) (UniProt P12785); experiment: Inhibition of rat liver FAS at 60 uM by Coomassie blue staining
How it was run: (§1)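 Rat liver FAS purified, about 90% pure by SDS-PAGE with Coomassie staining. Enzyme, compound, NADPH and acetyl-CoA preincubated in K2HPO4 buffer pH 7.0 for 30 min at 37 °C. Malonyl-CoA then added and NADPH oxidation followed at 340 nm for 3 min at 37 °C. IC50 by linear regression, mean of triplicates. Single-point data given as % inhibition at 60 µM.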

[2] = Cytotoxicity against human HLF by MTT assay; type: cell-based; conditions: HLF cells, read-out: TC50 (the source's name)
How it was run: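 Human embryonic lung fibroblasts (HLF), viability read by MTT method. TC50 values are means of three experiments.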

Fatty acid synthase = Fatty acid synthase (Rattus norvegicus, UniProt P12785); experiment: Inhibition of rat liver FAS by Coomassie blue staining; how it was run: as §1
Chain of Fatty acid synthase (P12785 whole entry): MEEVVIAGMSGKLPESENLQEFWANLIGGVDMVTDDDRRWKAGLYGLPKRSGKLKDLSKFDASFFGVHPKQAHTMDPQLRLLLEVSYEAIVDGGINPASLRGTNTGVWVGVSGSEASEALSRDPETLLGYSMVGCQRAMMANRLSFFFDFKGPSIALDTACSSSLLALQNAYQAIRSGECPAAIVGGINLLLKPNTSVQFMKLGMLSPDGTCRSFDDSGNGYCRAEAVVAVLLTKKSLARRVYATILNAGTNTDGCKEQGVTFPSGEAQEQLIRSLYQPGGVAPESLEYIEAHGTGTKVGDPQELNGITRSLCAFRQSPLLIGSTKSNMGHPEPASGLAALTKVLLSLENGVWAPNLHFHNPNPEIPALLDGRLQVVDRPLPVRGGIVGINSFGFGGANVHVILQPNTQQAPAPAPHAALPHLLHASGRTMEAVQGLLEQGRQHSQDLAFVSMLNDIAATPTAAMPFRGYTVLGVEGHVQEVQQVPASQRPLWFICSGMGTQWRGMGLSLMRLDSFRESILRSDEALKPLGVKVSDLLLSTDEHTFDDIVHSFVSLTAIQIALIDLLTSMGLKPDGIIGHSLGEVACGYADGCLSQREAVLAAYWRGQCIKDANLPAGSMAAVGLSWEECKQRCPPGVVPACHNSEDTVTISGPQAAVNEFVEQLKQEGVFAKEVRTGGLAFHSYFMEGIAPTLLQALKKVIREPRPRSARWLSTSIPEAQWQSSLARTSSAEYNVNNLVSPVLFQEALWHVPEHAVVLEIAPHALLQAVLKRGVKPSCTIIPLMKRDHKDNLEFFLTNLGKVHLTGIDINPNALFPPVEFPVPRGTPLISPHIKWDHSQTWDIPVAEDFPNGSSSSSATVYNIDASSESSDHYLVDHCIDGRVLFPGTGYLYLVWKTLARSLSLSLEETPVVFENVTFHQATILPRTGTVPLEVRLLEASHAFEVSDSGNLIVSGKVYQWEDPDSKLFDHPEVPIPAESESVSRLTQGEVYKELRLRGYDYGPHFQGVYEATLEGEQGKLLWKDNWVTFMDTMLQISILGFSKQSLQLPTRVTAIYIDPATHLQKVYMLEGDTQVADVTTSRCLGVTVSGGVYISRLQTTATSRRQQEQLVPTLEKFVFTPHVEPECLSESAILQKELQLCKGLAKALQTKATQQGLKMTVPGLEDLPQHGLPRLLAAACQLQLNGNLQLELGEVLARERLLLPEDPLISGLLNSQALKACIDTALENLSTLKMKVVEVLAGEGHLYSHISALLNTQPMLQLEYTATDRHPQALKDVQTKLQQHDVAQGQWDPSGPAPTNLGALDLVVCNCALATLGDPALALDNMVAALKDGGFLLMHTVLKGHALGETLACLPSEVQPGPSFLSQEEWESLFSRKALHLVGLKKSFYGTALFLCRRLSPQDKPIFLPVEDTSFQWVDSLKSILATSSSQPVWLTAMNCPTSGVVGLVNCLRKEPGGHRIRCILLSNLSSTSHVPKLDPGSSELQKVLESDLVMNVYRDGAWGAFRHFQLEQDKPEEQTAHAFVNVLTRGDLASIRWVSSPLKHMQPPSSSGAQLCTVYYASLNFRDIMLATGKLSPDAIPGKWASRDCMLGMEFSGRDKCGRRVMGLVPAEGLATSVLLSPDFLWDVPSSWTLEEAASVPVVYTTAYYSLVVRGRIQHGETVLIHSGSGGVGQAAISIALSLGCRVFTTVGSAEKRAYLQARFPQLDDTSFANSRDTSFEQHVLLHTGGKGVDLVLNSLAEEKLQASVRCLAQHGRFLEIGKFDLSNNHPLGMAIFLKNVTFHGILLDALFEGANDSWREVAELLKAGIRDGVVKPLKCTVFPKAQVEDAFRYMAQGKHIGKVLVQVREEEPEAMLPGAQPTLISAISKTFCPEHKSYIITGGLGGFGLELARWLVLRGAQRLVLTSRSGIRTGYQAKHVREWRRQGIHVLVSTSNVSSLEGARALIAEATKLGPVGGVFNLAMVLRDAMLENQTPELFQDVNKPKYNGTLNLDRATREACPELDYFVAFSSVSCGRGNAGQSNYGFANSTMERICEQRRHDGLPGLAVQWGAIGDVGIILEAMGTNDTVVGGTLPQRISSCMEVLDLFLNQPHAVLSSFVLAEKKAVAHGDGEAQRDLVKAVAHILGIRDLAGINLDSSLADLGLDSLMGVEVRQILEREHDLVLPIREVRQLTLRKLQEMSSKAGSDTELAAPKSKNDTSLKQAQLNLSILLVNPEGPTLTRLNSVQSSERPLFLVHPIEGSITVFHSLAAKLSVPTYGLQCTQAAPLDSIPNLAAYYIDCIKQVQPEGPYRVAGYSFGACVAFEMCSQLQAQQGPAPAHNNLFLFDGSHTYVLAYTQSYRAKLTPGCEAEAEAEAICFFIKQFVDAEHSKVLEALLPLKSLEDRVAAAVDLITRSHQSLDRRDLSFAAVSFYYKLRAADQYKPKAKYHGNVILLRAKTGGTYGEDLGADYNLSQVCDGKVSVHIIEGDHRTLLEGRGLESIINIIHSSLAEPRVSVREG

FAS = experiment: Therapeutic index, ratio of TC50 for human HLF to IC50 for rat liver FAS; conditions: HLF cells (TC50)
How it was run: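 In vitro therapeutic index = TC50 (HLF cells, MTT) / IC50 (purified rat liver FAS, NADPH oxidation at 340 nm).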

HeLa = experiment: Cytotoxicity against human HeLa cells after 20 hrs by trypan blue exclusion assay; type: functional, cell-based
How it was run: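 HeLa cells kept in DMEM with 10% fetal calf serum at 37 °C, 5% CO2, for 24 h. About 2.5×10^4 cells/well exposed to graded concentrations (DMSO solution) for 20 h. Cells then trypsinized and counted by trypan-blue exclusion. Three repeats gave SD.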

HL-60 = experiment: Cytotoxicity against human HL60 cells assessed as cell viability after 2 hrs by MTT assay; type: functional, cell-based; conditions: HL-60, 2 h
How it was run: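 HL60 cells in exponential growth suspended in 1640 medium, about 2×10^4 cells/well. Serially diluted compound (DMSO solution) added, then 2 h incubation at 37 °C in 5% CO2. Viable cells counted by MTT. […] given ± SD from three repeats.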

Chain of Fatty acid synthase (Rattus norvegicus) (P12785 whole entry): as above

Row | SMILES | inhibition [1] [%] | IC50 (Fatty acid synthase) [µM] | CC50 [2] [µM] | also measured
1 | CCCCCCCCC[C@H]1OC(=O)C(C)(C)[C@@H]1C(=O)O (relative stereo) | 23.8 |  |  | 
2 | C=C1C(=O)S[C@H](CCCCCC)[C@H]1C(=O)O |  | 16.7 | 96.4 | selectivity ratio (FAS): 5.76
3 | C=C1C(=O)S[C@H](CCCCCCCCC)[C@H]1C(=O)O |  | 2.28 | 6.86 | 
4 | CCCCCCCC[C@H]1OC(=O)C(C)(C)[C@@H]1C(=O)O (relative stereo) | 16.7 |  |  | 
5 | CCCCCCCC[C@H]1OC(=O)C(=C(C)C)[C@@H]1C(=O)O (relative stereo) | 17.4 |  |  | 
6 | C=C1C(=O)O[C@H](CCCCCCCC)[C@H]1C(=O)O |  |  |  | selectivity ratio (FAS): 5.61
7 | C=C1C(=O)S[C@H](CCCCCCCCCC)[C@H]1C(=O)O |  | 1.19 | 6.8 | 
8 | C=C1C(=O)S[C@H](CCCCCCCC)[C@H]1C(=O)O |  | 2.56 | 23.7 | IC50 (HeLa): 46.1 µM; selectivity ratio (FAS): 9.26; IC50 (HL-60): 5.38 µM

Second part, led by results:

Row | inhibition [1] [%] | IC50 (Fatty acid synthase) [µM] | SMILES | CC50 [2] [µM] | also measured
9 | 35.9 |  | CCCCCCC[C@@H]1OC(=O)c2ccccc2[C@H]1C(=O)O (relative stereo) |  | 
10 |  | 0.79 | C=C1C(=O)S[C@H](CCCCCCCCCCC)[C@H]1C(=O)O | 4.75 | 
11 |  | 19.5 | CCCCCCCCCCC[C@@H]1OC(=O)c2ccccc2[C@H]1C(=O)O (relative stereo) | 94.2 | selectivity ratio (FAS): 4.84
12 |  | 27.5 | CCCCCCCCCCC[C@H]1OC(=O)C(=C(C)C)[C@@H]1C(=O)O (relative stereo) | 153 | selectivity ratio (FAS): 5.57
13 |  | 88.6 | CCCCCCCC[C@@H]1OC(=O)c2ccccc2[C@H]1C(=O)O (relative stereo) |  | 
14 |  | 29.8 | CCCCCCCCC[C@@H]1OC(=O)c2ccccc2[C@H]1C(=O)O (relative stereo) |  | 
15 |  | 24.2 | CCCCCCCCCC[C@@H]1OC(=O)c2ccccc2[C@H]1C(=O)O (relative stereo) | > 200 | 
16 |  | 122 | CCCCCCCCCC[C@H]1OC(=O)C(=C(C)C)[C@@H]1C(=O)O (relative stereo) | > 200 | 
17 | 38.4 |  | CCCCCCCCC[C@H]1OC(=O)C(=C(C)C)[C@@H]1C(=O)O (relative stereo) |  | 
18 | 19.4 |  | CCCCCC[C@@H]1OC(=O)c2ccccc2[C@H]1C(=O)O (relative stereo) |  | 
